Structures are written as SMILES. The source made the active and inactive calls. The rule behind the calls is not given here. A value given as a limit tells only on which side of the number the result lay.

Test [1] concerns the target T1, Sterol O-acyltransferase, Soat (Rattus norvegicus) (UniProt Q7TQM4+O70536). The experiment in a line: Effective dose to reduce plasma total cholesterol level by 50% of the control value in cholesterol fed rats. Format: functional. The method in brief:
(§1)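 Cholesterol-fed rats given compound orally as a dietary admixture in a cholesterol-enriched diet. Plasma total cholesterol compared with control and reported as percent reduction at the dose, or as ED50, the dose reducing plasma total cholesterol by 50% of the control value.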

For test [2], the system named is Rattus norvegicus. The experiment in a line: Compound was evaluated for percent reduction in total cholesterol level at >0.32 mg/kg. Format: functional. The method, boiled down: as §1
Another test deals with O-acyltransferase (Oryctolagus cuniculus, UniProt G1SFD9). The experiment in a line: In vitro inhibitory activity against Acyl coenzyme A:cholesterol acyltransferase (ACAT) in rabbit intestinal microsomes. Set-up: species or system Intestine. The method in brief:
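Enzyme source was mucosal microsomes from small intestine of cholesterol-fed rabbits, incubated with [1-¹⁴C]oleoyl-CoA (Heider method, minor modifications).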

The species named for the next test is Mus musculus. The experiment in a line: Compound tested for inhibitory activity of foam cell formation in mouse peritoneal macrophages. The test is classed as functional. The method, boiled down:
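Mouse peritoneal macrophages from nonstimulated mice, lavaged with PBS, plated 2 × 10⁶ cells/mL, adhered 2 h, then 18 h in 10% FBS-DMEM. Incubated 4 h at 37 °C with 0.2 mmol/L [1-¹⁴C]oleate–BSA, 30 µg/mL acetylated human LDL and compound (0.1% DMSO). Lipids extracted, TLC-separated, and cholesteryl [¹⁴C]oleate counted. Cell protein also measured. IC50 in nM.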

The species entered for test [3] is Rattus norvegicus. In words: Effective dose to reduce plasma total cholesterol level by 50% of the control in cholesterol fed rats. The test is classed as functional. The method, boiled down:
as §1

Test [4] relates to Rattus norvegicus. In words: Compound was evaluated for percent reduction in total cholesterol level at >0.32 mg/kg; Inactive. Format: functional, organism-based. The method, boiled down:
as §1

Test [5] addresses T1, Sterol O-acyltransferase, Soat (Rattus norvegicus). In words: Percentage reduction in total cholesterol level at <1 mg/kg. Format: functional, organism-based. The method, boiled down:
as §1

Test [6] has as its system Rattus norvegicus. The experiment in a line: Compound was evaluated for percent reduction in total cholesterol level at >1 mg/kg; inactive. The test is classed as functional, organism-based. The method in brief: as §1
The subject of test [7] is Rattus norvegicus. In words: Compound was evaluated for percent reduction in total cholesterol level at >0.1 mg/kg; Inactive. Format: functional, organism-based. The method, boiled down:
as §1

For test [8], the species on record is Rattus norvegicus. The experiment in a line: Effective dose to reduce plasma total cholesterol level by 50% of the control value in cholesterol fed rats; Inactive. Format: functional, organism-based. The method, boiled down: as §1
Test [9] relates to Rattus norvegicus. In words: Compound was evaluated for percent reduction in total cholesterol level at >0.1 mg/kg. Format: functional. The method, boiled down: as §1
Test [10] concerns Rattus norvegicus. In words: Compound was evaluated for percent reduction in total cholesterol level at >1 mg/kg; Inactive. Format: functional, organism-based. The method, boiled down: as §1
The subject of test [11] is Rattus norvegicus. In words: Effective dose to reduce plasma total cholesterol level by 50% of the control in cholesterol fed rats when administered by gavage in PEG400 as a vehicle. Format: functional. As to conditions: po. The method, boiled down:
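Rats on a cholesterol diet were dosed orally by gavage with compound in PEG400 vehicle. Plasma total cholesterol measured. ED50 is the dose reducing it by 50% of the control value.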

Chain of O-acyltransferase (G1SFD9 1-524): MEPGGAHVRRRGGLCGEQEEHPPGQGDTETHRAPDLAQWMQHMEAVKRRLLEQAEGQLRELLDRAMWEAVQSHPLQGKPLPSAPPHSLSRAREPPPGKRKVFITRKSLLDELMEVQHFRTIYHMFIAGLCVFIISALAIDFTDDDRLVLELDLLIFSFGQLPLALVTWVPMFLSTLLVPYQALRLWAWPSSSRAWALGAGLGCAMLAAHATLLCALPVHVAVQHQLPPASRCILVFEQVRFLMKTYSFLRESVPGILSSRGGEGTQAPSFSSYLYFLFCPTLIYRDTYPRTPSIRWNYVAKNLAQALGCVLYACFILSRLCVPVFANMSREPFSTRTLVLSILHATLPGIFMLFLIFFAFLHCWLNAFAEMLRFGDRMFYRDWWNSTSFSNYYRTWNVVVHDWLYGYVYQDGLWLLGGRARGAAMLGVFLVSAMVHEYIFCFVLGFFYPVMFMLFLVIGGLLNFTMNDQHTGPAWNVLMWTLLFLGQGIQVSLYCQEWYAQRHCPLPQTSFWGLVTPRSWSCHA

The compound `CSc1cc(C)nc(SC)c1NC(=O)N(Cc1cccc(-c2cc[nH]n2)c1)C1CCCCCC1` had an ED50 in test [1] of more than 0.32 mg/kg. The same compound registered a Reduction in the test on Rattus norvegicus [2] of 24%. Moreover, half-maximal inhibition on O-acyltransferase (IC50) was put at 260 nM.

`Cc1cc(C)c(NC(=O)N(Cc2cccc(-c3cc[nH]n3)c2)C2CCCCCC2)c(C)c1` showed an ED50 in test [1] of 0.097 mg/kg. Also, the IC50 in the test listed under Mus musculus was determined as 460 nM; against O-acyltransferase it was 65 nM.

For the compound `Cc1cc(C)c(NC(=O)N(Cc2ccc(-c3ccn(C)n3)cc2)C2CCCCCC2)c(C)c1`, the ED50 in test [1] is less than 1 mg/kg; in the test filed under Rattus norvegicus [3] it was more than 0.32 mg/kg. Further, the Reduction result in the test with Rattus norvegicus [4] was “inactive”. The 50% inhibitory concentration (IC50) on O-acyltransferase was 44 nM. The same compound yielded a Reduction in test [5] of 88%.

In test [1], `Cc1cc(C)c(NC(=O)N(Cc2c[nH]c(-c3ccccc3)n2)C2CCCCCC2)c(C)c1` gave a 50% effective dose (ED50) of more than 1 mg/kg. Moreover, in the test with Rattus norvegicus [6], the Reduction entry was “inactive”. On O-acyltransferase, the IC50 is 750 nM.

`CSc1cc(C)nc(SC)c1NC(=O)N(Cc1ccccc1)Cc1ccc(-c2ccn(C)n2)cc1` had a 50% effective dose (ED50) in [1] of more than 0.32 mg/kg. Moreover, the Reduction result in the test on Rattus norvegicus [7] is “inactive”. Moreover, on O-acyltransferase, the half-inhibitory concentration (IC50) was determined as 29 nM.

With `CSc1cc(C)nc(SC)c1NC(=O)N(Cc1ccc(-c2cnn(C)c2)cc1)C1CCCCCC1`, the ED50 entry in the test filed under Rattus norvegicus [8] is “inactive”. The same compound yielded an ED50 in [1] of more than 0.1 mg/kg.

With `COc1ccccc1CN(Cc1cccc(-c2cc[nH]n2)c1)C(=O)Nc1c(SC)cc(C)nc1SC`, in the test listed under Rattus norvegicus [8], the ED50 entry was “inactive”. In test [1], the median effective dose (ED50) was more than 0.1 mg/kg.

Take `Cc1cc(C)c(NC(=O)N(Cc2ccc(-c3nnc(C)o3)cc2)C2CCCCCC2)c(C)c1`: the ED50 in test [1] is more than 0.32 mg/kg. Besides, the Reduction in the test with Rattus norvegicus [2] was found to be 37%. For the same compound, the 50% inhibitory concentration (IC50) at O-acyltransferase was 27 nM.

With `CSc1cc(C)nc(SC)c1NC(=O)N(Cc1ccccc1)Cc1cccc(-c2cnn(C)c2)c1`, the ED50 in [1] was more than 0.1 mg/kg. The Reduction in the test with Rattus norvegicus [9] is given as 43%.

Take `O=C(Nc1c(F)cc(F)cc1F)N(Cc1ccc(-c2ccsc2)cc1)C1CCCCCC1`: the Reduction entry in the test with Rattus norvegicus [10] was “inactive”. Further, the ED50 in [1] is more than 1 mg/kg. At O-acyltransferase, the half-inhibitory concentration (IC50) came out at 23 nM.

For `Cc1cc(C)c(NC(=O)N(Cc2ccc(-n3cccn3)cc2)C2CCCCCC2)c(C)c1`, the Reduction result with Rattus norvegicus [10] was “inactive”. In test [1], this compound registered a 50% effective dose (ED50) of more than 1 mg/kg. In addition, the half-maximal inhibitory concentration (IC50) against O-acyltransferase worked out at 70 nM.

On to `O=C(Nc1c(F)cc(F)cc1F)N(Cc1cccc(-c2cc[nH]n2)c1)C1CCCCCC1`, for which the results for the 50% effective dose (ED50) (in the test with Rattus norvegicus [11]; in test [1]) were 0.79 mg/kg and 0.062 mg/kg, respectively. The figures for the IC50 in the test listed under Mus musculus and on O-acyltransferase were 580 nM and 22 nM, respectively.

As for `CC(C)c1cccc(C(C)C)c1OC(=O)NS(=O)(=O)Oc1c(C(C)C)cccc1C(C)C`, in [1], the 50% effect level (ED50) was put at a dose of 0.61 mg/kg. Also, the IC50 in the test listed under Mus musculus worked out at 55000 nM; on O-acyltransferase, 4000 nM.

As to `CSc1cc(C)nc(SC)c1NC(=O)N(Cc1cccc(-c2cnn(C)c2)c1)C1CCCCCC1`, the ED50 in test [1] was more than 0.1 mg/kg. This compound also yielded a Reduction with Rattus norvegicus [9] of 44%.

As to `CSc1cc(C)nc(SC)c1NC(=O)N(CCc1ccccc1)Cc1cccc(-c2cc[nH]n2)c1`, in the test filed under Rattus norvegicus [8], the ED50 entry is “inactive”. The ED50 in test [1] is more than 0.1 mg/kg.

For `Cc1cc(C)c(NC(=O)N(Cc2ccc(-c3ccccc3)cc2)C2CCCCCC2)c(C)c1`, in the test filed under Rattus norvegicus [3], the ED50 amounted to 0.29 mg/kg. The same compound displayed a concentration for half-maximal inhibition (IC50) at O-acyltransferase of 24 nM.

As usually defined, the ED50 is the dose that gives a 50% effect, or the effect in half of the subjects. The IC50 is the midpoint of a concentration-inhibition curve. Read a low IC50 as greater potency in that assay.

The values are drawn from ChEMBL document CHEMBL1131624, “Inhibitors of acyl-CoA:cholesterol O-acyltransferase. 2. Identification and structure-activity relationships of a novel series of N-alkyl-N-(heteroaryl-substituted benzyl)-N'-arylureas” (J Med Chem, 1998).
